# From ChEMBL document CHEMBL5303300, “EUbOPEN Chemogenomics Library - Multiplex” (2023)
# Values joined by “and” are separate entries in the source; they are usually repeats but may differ in a detail not shown here. Equal values may be shown once.
# Key:
# U2OS = test: Multiplex assay against U2OS; assay type: toxicity, cell-based; conditions: human, number of replicates 2
# How it was run: (§1)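 Phenotypes for tubulin, mitochondrial mass and membrane permeability are expressed as per cents of healthy-nucleus cells. Cells were stained live at seeding with Hoechst33342, BioTracker Green Microtubule Cytoskeleton Dye, MitoTracker Red and Annexin V Alexa Fluor 680, then imaged after compound addition on a CQ1 microscope at 37°C and 5% CO2. Machine-learning gating in CellPathfinder separated Hoechst high-intensity objects from normal cells, divided normal cells by nuclear state (healthy, pyknosed, fragmented) and divided pyknosed cells into mitotic or apoptotic.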
# HEK-293T = test: Multiplex assay against HEK293T; assay type: toxicity, cell-based; conditions: human, number of replicates 2; how it was run: as §1
# [1] = 12 h, 1 µM, compound concentration 1 uM
# [2] = 12 h, 10 µM, compound concentration 10 uM
# [3] = 24 h, 1 µM, compound concentration 1 uM
# [4] = 24 h, 10 µM, compound concentration 10 uM
# [5] = 48 h, 1 µM, compound concentration 1 uM
# [6] = 48 h, 10 µM, compound concentration 10 uM
smiles,measurement,setting,value
C[C@@H](Oc1cc(-n2cnc3ccc(OC4CCN(C)CC4)cc32)sc1C(N)=O)c1ccccc1Cl [GSK-579289A],Population Apoptotic (%),U2OS; [1],100% and 47%
same,Population Fragmented Nuclei (%),U2OS; [1],4% and 6%
same,Population Healthy Nuclei (%),U2OS; [1],78%
same,Population Hoechst High Intensity Objects (%),U2OS; [1],0%
same,Population Membrane Permeable-Phenotype (%),U2OS; [1],24% and 17%
same,Population Normal (%),U2OS; [1],100% and 99%
same,Population Pyknosed Nuclei (%),U2OS; [1],16% and 15%
same,Population Tubulin-Different-Phenotype (%),U2OS; [1],33% and 43%
same,Population Apoptotic (%),U2OS; [2],78% and 61%
same,Population Fragmented Nuclei (%),U2OS; [2],9% and 23%
same,Population Healthy Nuclei (%),U2OS; [2],64% and 47%
same,Population Hoechst High Intensity Objects (%),U2OS; [2],2% and 0%
same,Population Membrane Permeable-Phenotype (%),U2OS; [2],55% and 27%
same,Population Mitochondria Different-Phenotype (%),U2OS; [2],69% and 72%
same,Population Mitotic Cells (%),U2OS; [2],22% and 38%
same,Population Normal (%),U2OS; [2],97% and 100%
same,Population Pyknosed Nuclei (%),U2OS; [2],26% and 28%
same,Population Tubulin-Different-Phenotype (%),U2OS; [2],97% and 95%
same,Population Apoptotic (%),U2OS; [3],100% and 78%
same,Population Fragmented Nuclei (%),U2OS; [3],9% and 4%
same,Population Healthy Nuclei (%),U2OS; [3],84% and 76%
same,Population Hoechst High Intensity Objects (%),U2OS; [3],0%
same,Population Membrane Permeable-Phenotype (%),U2OS; [3],14% and 23%
same,Population Mitotic Cells (%),U2OS; [3],0% and 21%
same,Population Normal (%),U2OS; [3],100% and 99%
same,Population Pyknosed Nuclei (%),U2OS; [3],6% and 18%
same,Population Tubulin-Different-Phenotype (%),U2OS; [3],33% and 46%
same,Population Apoptotic (%),U2OS; [4],78% and 81%
same,Population Fragmented Nuclei (%),U2OS; [4],8% and 5%
same,Population Healthy Nuclei (%),U2OS; [4],41% and 52%
same,Population Hoechst High Intensity Objects (%),U2OS; [4],4% and 0%
same,Population Membrane Permeable-Phenotype (%),U2OS; [4],52% and 83%
same,Population Mitochondria Different-Phenotype (%),U2OS; [4],84% and 67%
same,Population Mitotic Cells (%),U2OS; [4],21% and 18%
same,Population Normal (%),U2OS; [4],95% and 99%
same,Population Pyknosed Nuclei (%),U2OS; [4],50% and 41%
same,Population Tubulin-Different-Phenotype (%),U2OS; [4],100% and 98%
same,Population Apoptotic (%),U2OS; [5],95% and 75%
same,Population Healthy Nuclei (%),U2OS; [5],60% and 55%
same,Population Hoechst High Intensity Objects (%),U2OS; [5],0%
same,Population Membrane Permeable-Phenotype (%),U2OS; [5],33% and 19%
same,Population Normal (%),U2OS; [5],100%
same,Population Pyknosed Nuclei (%),U2OS; [5],31% and 21%
same,Population Tubulin-Different-Phenotype (%),U2OS; [5],56% and 38%
same,Population Apoptotic (%),U2OS; [6],100% and 95%
same,Population Fragmented Nuclei (%),U2OS; [6],9% and 12%
same,Population Healthy Nuclei (%),U2OS; [6],19% and 12%
same,Population Hoechst High Intensity Objects (%),U2OS; [6],4%
same,Population Membrane Permeable-Phenotype (%),U2OS; [6],100% and 95%
same,Population Mitochondria Different-Phenotype (%),U2OS; [6],50% and 70%
same,Population Mitotic Cells (%),U2OS; [6],0% and 4%
same,Population Normal (%),U2OS; [6],95%
same,Population Pyknosed Nuclei (%),U2OS; [6],70% and 74%
same,Population Tubulin-Different-Phenotype (%),U2OS; [6],100% and 95%
same,Population Apoptotic (%),HEK-293T; [1],49% and 50%
same,Population Fragmented Nuclei (%),HEK-293T; [1],4% and 2%
same,Population Healthy Nuclei (%),HEK-293T; [1],79% and 81%
same,Population Hoechst High Intensity Objects (%),HEK-293T; [1],7% and 8%
same,Population Membrane Permeable-Phenotype (%),HEK-293T; [1],8% and 3%
same,Population Mitochondria Different-Phenotype (%),HEK-293T; [1],27% and 24%
same,Population Mitotic Cells (%),HEK-293T; [1],50%
same,Population Normal (%),HEK-293T; [1],93% and 91%
same,Population Pyknosed Nuclei (%),HEK-293T; [1],16%
same,Population Tubulin-Different-Phenotype (%),HEK-293T; [1],88% and 90%
same,Total Cell Count,HEK-293T; [1],686 and 707
same,Population Apoptotic (%),HEK-293T; [2],72% and 75%
same,Population Fragmented Nuclei (%),HEK-293T; [2],2% and 1%
same,Population Healthy Nuclei (%),HEK-293T; [2],79% and 84%
same,Population Hoechst High Intensity Objects (%),HEK-293T; [2],19% and 10%
same,Population Membrane Permeable-Phenotype (%),HEK-293T; [2],7% and 3%
same,Population Mitochondria Different-Phenotype (%),HEK-293T; [2],69% and 73%
same,Population Mitotic Cells (%),HEK-293T; [2],27% and 25%
same,Population Normal (%),HEK-293T; [2],80% and 89%
same,Population Pyknosed Nuclei (%),HEK-293T; [2],17% and 13%
same,Population Tubulin-Different-Phenotype (%),HEK-293T; [2],82% and 85%
same,Total Cell Count,HEK-293T; [2],381 and 356
same,Population Apoptotic (%),HEK-293T; [3],41% and 65%
same,Population Fragmented Nuclei (%),HEK-293T; [3],1% and 3%
same,Population Healthy Nuclei (%),HEK-293T; [3],75%
same,Population Hoechst High Intensity Objects (%),HEK-293T; [3],8% and 7%
same,Population Membrane Permeable-Phenotype (%),HEK-293T; [3],2% and 0%
same,Population Mitochondria Different-Phenotype (%),HEK-293T; [3],55% and 62%
same,Population Mitotic Cells (%),HEK-293T; [3],58% and 34%
same,Population Normal (%),HEK-293T; [3],91% and 92%
same,Population Pyknosed Nuclei (%),HEK-293T; [3],22% and 21%
same,Population Tubulin-Different-Phenotype (%),HEK-293T; [3],93% and 95%
same,Total Cell Count,HEK-293T; [3],585 and 584
same,Population Apoptotic (%),HEK-293T; [4],78% and 69%
same,Population Fragmented Nuclei (%),HEK-293T; [4],7% and 6%
same,Population Healthy Nuclei (%),HEK-293T; [4],75% and 79%
same,Population Hoechst High Intensity Objects (%),HEK-293T; [4],23% and 16%
same,Population Membrane Permeable-Phenotype (%),HEK-293T; [4],1%
